The record followed here is ChEMBL document CHEMBL1938355, “Antimycobacterial activities of 5-alkyl (or halo)-3'-substituted pyrimidine nucleoside analogs” (Bioorg Med Chem Lett, 2012).

Test [1] relates to Mycobacterium tuberculosis. In words: Antimycobacterial activity against Mycobacterium bovis BCG assessed as growth inhibition at 0.5 to 100 ug/ml by microplate alamar blue assay. It counts as functional, organism-based. To be noted: variant bovis BCG. A digest of the protocol:
(§1)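 Strains obtained from ATCC. Tested by microplate alamar blue assay. Compounds made up as 10 mg/mL DMSO stocks, then serially diluted in 7H9GC medium. Final test concentrations were 100, 50, 25, 10, 5, 1 and 0.5, each in triplicate. Experiments were run twice, and mean percent growth inhibition is reported.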

For test [2], the system named is Mycobacterium tuberculosis. In words: Antimycobacterial activity against Mycobacterium bovis BCG assessed as growth inhibition at 0.5 ug/ml by microplate alamar blue assay. The test is classed as functional. To be noted: variant bovis BCG, read-out: GI. In a few lines:
as §1
In general terms: The colour change of resazurin is a common sign of viable cells or microbes.

Test [3] concerns Mycobacterium tuberculosis. In words: Antimycobacterial activity against Mycobacterium bovis BCG assessed as growth inhibition at 100 ug/ml by microplate alamar blue assay. It counts as functional. Particulars: variant bovis BCG, read-out: GI. A digest of the protocol: as §1
Test [4] relates to Mycobacterium tuberculosis. Kind of test: Antimycobacterial activity against Mycobacterium bovis BCG by microplate alamar blue assay. To be noted: variant bovis BCG. The test is classed as functional.
Test [5] has as its system Mycobacterium tuberculosis. Kind of test: Antimycobacterial activity against Mycobacterium bovis BCG assessed as growth inhibition at 50 ug/ml by microplate alamar blue assay. To be noted: variant bovis BCG, read-out: GI. The test is classed as functional. A digest of the protocol:
as §1

For test [6], the system named is Mycobacterium tuberculosis. In words: Antimycobacterial activity against Mycobacterium bovis BCG assessed as growth inhibition at 10 ug/ml by microplate alamar blue assay. Particulars: variant bovis BCG, read-out: GI. The test is classed as functional. In a few lines:
as §1

In test [7] the test system is Mycobacterium tuberculosis. In words: Antimycobacterial activity against Mycobacterium bovis BCG assessed as growth inhibition at 1 ug/ml by microplate alamar blue assay. Particulars: variant bovis BCG, read-out: GI. It counts as functional. In a few lines:
as §1

Each structure is given as a SMILES string. Converted amounts (≈) assume the structure as drawn. The source made the active and inactive calls. No cut-off for these calls is given here.

For `O=c1[nH]c(=O)n([C@H]2C[C@H](F)[C@@H](CO)O2)cc1C(F)(F)F`, the “growth inhibition (GI)” value in test [1] is “inactive”.
Consider `CO[C@H]1/C=C/O[C@@]2(C)Oc3c(C)c(O)c4c(O)c(c(/C=N/N5CCN(C)CC5)c(O)c4c3C2=O)NC(=O)/C(C)=C\C=C\[C@H](C)[C@H](O)[C@@H](C)[C@@H](O)[C@@H](C)[C@H](OC(C)=O)[C@@H]1C` [RIFAMPIN], for which the inhibition of growth at 0.5 µg/mL in test [2] stood at 100%.
On to `CCc1cn([C@H]2C[C@H](F)[C@@H](CO)O2)c(=O)[nH]c1=O`, for which, in test [3], the inhibition of growth at 100 µg/mL stood at 40%.
Same read-out and setting: then `[N-]=[N+]=N[C@H]1C[C@H](n2cc(Cl)c(=O)[nH]c2=O)O[C@@H]1CO`, with 50%.
Regarding `CCc1cn([C@H]2CC[C@@H](CO)O2)c(=O)[nH]c1=O`, in test [1], the “growth inhibition (GI)” value is “inactive”.
`[N-]=[N+]=N[C@H]1C[C@H](n2cc(Br)c(=O)[nH]c2=O)O[C@@H]1CO`: the inhibition of growth at 100 µg/mL in test [3] is 50%.
The same measure, in the same setting: in the case of `Cc1cn([C@H]2C[C@H](N)[C@@H](CO)O2)c(=O)[nH]c1=O` [3-AMINO- 3-DEOXYTHYMIDINE] it was 50%.
For the molecule `N[C@@H]1CONC1=O` [CYCLOSERINE], the MIC50 (usually an inhibitory concentration at the 50% level, which refers to growth in some studies and to a panel of isolates in others) in test [4] came out at 1 µg/mL (≈ 9.79 µM). In addition, in test [3], the inhibition of growth at 100 µg/mL turned out to be 100%. Besides, the inhibition of growth at 50 µg/mL in test [5] was determined as 100%. The inhibition of growth at 10 µg/mL in test [6] was determined as 100%. In addition, the inhibition of growth at 1 µg/mL in test [7] is 50%.
Regarding `[N-]=[N+]=N[C@H]1C[C@H](n2cc(F)c(=O)[nH]c2=O)O[C@@H]1CO`, the “growth inhibition (GI)” value in test [1] was “inactive”.
Regarding `CCc1cn([C@H]2C[C@H](N=[N+]=[N-])[C@@H](CO)O2)c(=O)[nH]c1=O`, in test [4], the MIC50 was determined as 1 µg/mL (≈ 3.56 µM). In addition, in test [3], the inhibition of growth at 100 µg/mL was 95%. The inhibition of growth at 50 µg/mL in test [5] came out at 95%. Also, the inhibition of growth at 10 µg/mL in test [6] is 85%. The inhibition of growth at 1 µg/mL in test [7] turned out to be 50%.
Take `CCc1cn([C@H]2C[C@H](I)[C@@H](CO)O2)c(=O)[nH]c1=O`: the “growth inhibition (GI)” value in test [1] is “inactive”.
Regarding `CCc1cn([C@H]2C[C@@H](O)[C@@H](CO)O2)c(=O)[nH]c1=O`, the “growth inhibition (GI)” value in test [1] was “inactive”.
